Source: ChEMBL document CHEMBL4257579, “Analogs of penfluridol as chemotherapeutic agents with reduced central nervous system activity” (Bioorg Med Chem Lett, 2018)

Tests used:
Histamine H1 receptor [1] = molecular target: T1, Histamine H1 receptor (Homo sapiens, UniProt P35367); test: Displacement of [3H]Pyrilamine from human H1 receptor expressed in HEK cells by radioligand binding assay relative to control; format: cell-based; parameters: concentration or dose not given beside the values; conditions: concentration not given here
Histamine H1 receptor [2] = molecular target: T1, Histamine H1 receptor; test: Displacement of [3H]Pyrilamine from human H1 receptor expressed in HEK cells by radioligand binding assay; format: cell-based
Mus musculus [3] = test: Toxicity in C57BL/6J mouse assessed as alanine aminotransferase level at 5 mg/kg, ip treated daily for 7 consecutive days measured after 24 hrs post last dose […]; format: organism-based; conditions: in vivo
Summary of the method: (§1)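 Female C57BL6 mice given 5 mg/kg i.p. daily for 7 days; blood taken at sacrifice 24 h after last dose for clinical chemistry panel: electrolytes, minerals, total protein, albumin, globulin, A/G ratio, BUN, ALT, AST, GLDH, cholestasis markers, ALP, bilirubin, amylase, creatine kinase.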

Mus musculus [4] = test: Toxicity in C57BL/6J mouse assessed as bilirubin level at 5 mg/kg, ip treated daily for 7 consecutive days measured after 24 hrs post last dose […]; format: organism-based; conditions: in vivo; summary of the method: as §1
Mus musculus [5] = test: Toxicity in C57BL/6J mouse assessed as effect on spleen weight at 5 mg/kg, ip treated daily for 7 consecutive days measured after 24 hrs post last dose; format: organism-based; conditions: in vivo
Summary of the method: (§2)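 Female C57BL6 mice treated 5 mg/kg i.p. once daily for seven days; killed 24 h after final injection and organs collected and weighed.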

Mus musculus [6] = test: Toxicity in C57BL/6J mouse assessed as albumin level at 5 mg/kg, ip treated daily for 7 consecutive days measured after 24 hrs post last dose […]; format: organism-based; conditions: in vivo; summary of the method: as §1
Mus musculus [7] = test: Toxicity in C57BL/6J mouse assessed as effect on lung weight at 5 mg/kg, ip treated daily for 7 consecutive days measured after 24 hrs post last dose; format: organism-based; conditions: in vivo; summary of the method: as §2
Mus musculus [8] = test: Toxicity in C57BL/6J mouse assessed as effect on heart weight at 5 mg/kg, ip treated daily for 7 consecutive days measured after 24 hrs post last dose; format: organism-based; conditions: in vivo; summary of the method: as §2
Mus musculus [9] = test: Toxicity in C57BL/6J mouse assessed as amylase level at 5 mg/kg, ip treated daily for 7 consecutive days measured after 24 hrs post last dose […]; format: organism-based; conditions: in vivo; summary of the method: as §1
Mus musculus [10] = test: Toxicity in C57BL/6J mouse assessed as cholestasis level at 5 mg/kg, ip treated daily for 7 consecutive days measured after 24 hrs post last dose […]; format: organism-based; conditions: in vivo; summary of the method: as §1
[11] = molecular target: 5-hydroxytryptamine receptor 5A (Homo sapiens, UniProt P47898); test: Displacement of [3H]LSD from human 5-HT5A receptor expressed in Flp-In CHO cells by radioligand binding assay; format: cell-based
[12] = Tmax in C57BL/6J mouse brain at 10 mg/kg, ip treated daily for 7 consecutive days by LC/MS/MS analysis; format: ADME, organism-based
Mus musculus [13] = test: Toxicity in C57BL/6J mouse assessed as globulin level at 5 mg/kg, ip treated daily for 7 consecutive days measured after 24 hrs post last dose […]; format: organism-based; conditions: in vivo; summary of the method: as §1
Mus musculus [14] = test: Toxicity in C57BL/6J mouse assessed as electrolytes level at 5 mg/kg, ip treated daily for 7 consecutive days measured after 24 hrs post last dose […]; format: organism-based; conditions: in vivo; summary of the method: as §1
Mus musculus [15] = test: Toxicity in C57BL/6J mouse assessed as creatine kinase level at 5 mg/kg, ip treated daily for 7 consecutive days measured after 24 hrs post last dose […]; format: organism-based; conditions: in vivo; summary of the method: as §1
Mus musculus [16] = test: Toxicity in C57BL/6J mouse assessed as effect on kidney weight at 5 mg/kg, ip treated daily for 7 consecutive days measured after 24 hrs post last dose; format: organism-based; conditions: in vivo; summary of the method: as §2
[17] = Drug distribution in C57BL/6J mouse brain at 5 mg/kg, ip treated daily for 7 consecutive days measured after 24 hrs post last dose by LC/MS/MS analysis; format: ADME, organism-based; conditions: in vivo
Summary of the method: (§3)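 Female C57BL6 mice dosed 5 mg/kg i.p. once daily for seven consecutive days; sacrificed 24 h after last injection, organs stored at −80 °C. Plasma, brain, lungs and adipose tissue analysed by LC-MS/MS for drug concentration (nM); n = 5.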

Mus musculus [18] = test: Toxicity in C57BL/6J mouse assessed as aspartate aminotransferase level at 5 mg/kg, ip treated daily for 7 consecutive days measured after 24 hrs post last dose […]; format: organism-based; conditions: in vivo; summary of the method: as §1
Mus musculus [19] = test: Toxicity in C57BL/6J mouse assessed as total protein level at 5 mg/kg, ip treated daily for 7 consecutive days measured after 24 hrs post last dose […]; format: organism-based; conditions: in vivo; summary of the method: as §1
Mus musculus [20] = test: Toxicity in C57BL/6J mouse assessed as effect on liver weight at 5 mg/kg, ip treated daily for 7 consecutive days measured after 24 hrs post last dose; format: organism-based; conditions: in vivo; summary of the method: as §2
Mus musculus [21] = test: Toxicity in C57BL/6J mouse assessed as ratio of albumin to globulin level at 5 mg/kg, ip treated daily for 7 consecutive days measured after 24 hrs post last dose […]; format: organism-based; conditions: in vivo; summary of the method: as §1
[22] = Drug distribution in C57BL/6J mouse lung at 5 mg/kg, ip treated daily for 7 consecutive days measured after 24 hrs post last dose by LC/MS/MS analysis; format: ADME, organism-based; conditions: in vivo; summary of the method: as §3
Mus musculus [23] = test: Toxicity in C57BL/6J mouse assessed as effect on brain weight at 5 mg/kg, ip treated daily for 7 consecutive days measured after 24 hrs post last dose; format: organism-based; conditions: in vivo; summary of the method: as §2
Mus musculus [24] = test: Toxicity in C57BL/6J mouse assessed as minerals level at 5 mg/kg, ip treated daily for 7 consecutive days measured after 24 hrs post last dose […]; format: organism-based; conditions: in vivo; summary of the method: as §1
[25] = molecular target: Alpha-2C adrenergic receptor (Homo sapiens) (UniProt P18825); test: Displacement of [3H]Rauwolscine from human alpha 2C adrenergic receptor expressed in MDCK cells by radioligand binding assay relative to control; format: cell-based; conditions: concentration not given here
[26] = molecular target: T2, Beta-3 adrenergic receptor (Homo sapiens, UniProt P13945); test: Displacement of [3H]CGP12177 from human beta 3 adrenergic receptor expressed in HEK293FlpIN cells by radioligand binding assay relative to control; format: cell-based; conditions: concentration not given here
Target sequence in this assay (P13945 whole entry, looked up): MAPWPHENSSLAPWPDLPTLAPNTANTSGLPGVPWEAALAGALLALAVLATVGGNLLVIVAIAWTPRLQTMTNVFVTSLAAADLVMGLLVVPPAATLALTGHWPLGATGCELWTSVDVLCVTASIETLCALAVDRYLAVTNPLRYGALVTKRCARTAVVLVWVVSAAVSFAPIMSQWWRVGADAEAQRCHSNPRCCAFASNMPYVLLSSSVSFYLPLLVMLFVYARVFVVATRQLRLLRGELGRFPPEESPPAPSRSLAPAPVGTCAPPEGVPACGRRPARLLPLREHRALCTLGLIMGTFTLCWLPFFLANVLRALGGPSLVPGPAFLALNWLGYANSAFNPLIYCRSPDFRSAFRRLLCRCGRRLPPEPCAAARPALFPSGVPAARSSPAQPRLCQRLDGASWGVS

[27] = molecular target: Alpha-2B adrenergic receptor (Homo sapiens) (UniProt P18089); test: Displacement of [3H]Rauwolscine from human alpha 2B adrenergic receptor expressed in HEK293T cells by radioligand binding assay relative to control; format: cell-based; conditions: concentration not given here
[28] = molecular target: Alpha-2B adrenergic receptor (Homo sapiens, UniProt P18089); test: Displacement of [3H]Rauwolscine from human alpha 2B adrenergic receptor expressed in HEK293T cells by radioligand binding assay; format: cell-based
Summary of the method: (§4)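 Ki values were calculated from the radioligand displacement data.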

[29] = molecular target: Alpha-2C adrenergic receptor (Homo sapiens, UniProt P18825); test: Displacement of [3H]Rauwolscine from human alpha 2C adrenergic receptor expressed in MDCK cells by radioligand binding assay; format: cell-based; summary of the method: as §4
[30] = molecular target: T2, Beta-3 adrenergic receptor; test: Displacement of [3H]CGP12177 from human beta 3 adrenergic receptor expressed in HEK293FlpIN cells by radioligand binding assay; format: cell-based; summary of the method: as §4
Target sequence in this assay (P13945 whole entry): as the sequence (P13945 whole entry, looked up) above

[31] = molecular target: Alpha-1D adrenergic receptor (Homo sapiens) (UniProt P25100); test: Displacement of [3H]Prazosin from human alpha 1D adrenergic receptor expressed in HEK cells by radioligand binding assay relative to control; format: cell-based; conditions: concentration not given here
[32] = molecular target: Alpha-1D adrenergic receptor (Homo sapiens, UniProt P25100); test: Displacement of [3H]Prazosin from human alpha 1D adrenergic receptor expressed in HEK cells by radioligand binding assay; format: cell-based; summary of the method: as §4
Sequence of Alpha-1D adrenergic receptor (P25100 whole entry): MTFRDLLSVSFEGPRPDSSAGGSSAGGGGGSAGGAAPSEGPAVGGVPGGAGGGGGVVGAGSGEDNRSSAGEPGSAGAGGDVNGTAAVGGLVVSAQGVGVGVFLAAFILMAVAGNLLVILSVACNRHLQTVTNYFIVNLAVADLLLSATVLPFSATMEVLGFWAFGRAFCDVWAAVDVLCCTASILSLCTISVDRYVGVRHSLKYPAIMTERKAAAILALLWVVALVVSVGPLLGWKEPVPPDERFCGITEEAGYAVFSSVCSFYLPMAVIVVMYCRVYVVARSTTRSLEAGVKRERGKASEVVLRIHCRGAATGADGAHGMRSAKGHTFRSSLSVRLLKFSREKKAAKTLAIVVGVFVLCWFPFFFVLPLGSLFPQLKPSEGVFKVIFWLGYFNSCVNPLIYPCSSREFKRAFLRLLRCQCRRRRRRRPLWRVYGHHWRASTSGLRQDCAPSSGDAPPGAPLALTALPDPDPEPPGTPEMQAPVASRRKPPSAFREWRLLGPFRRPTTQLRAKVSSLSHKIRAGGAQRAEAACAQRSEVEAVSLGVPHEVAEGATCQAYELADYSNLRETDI

T1 sequence (P35367 whole entry): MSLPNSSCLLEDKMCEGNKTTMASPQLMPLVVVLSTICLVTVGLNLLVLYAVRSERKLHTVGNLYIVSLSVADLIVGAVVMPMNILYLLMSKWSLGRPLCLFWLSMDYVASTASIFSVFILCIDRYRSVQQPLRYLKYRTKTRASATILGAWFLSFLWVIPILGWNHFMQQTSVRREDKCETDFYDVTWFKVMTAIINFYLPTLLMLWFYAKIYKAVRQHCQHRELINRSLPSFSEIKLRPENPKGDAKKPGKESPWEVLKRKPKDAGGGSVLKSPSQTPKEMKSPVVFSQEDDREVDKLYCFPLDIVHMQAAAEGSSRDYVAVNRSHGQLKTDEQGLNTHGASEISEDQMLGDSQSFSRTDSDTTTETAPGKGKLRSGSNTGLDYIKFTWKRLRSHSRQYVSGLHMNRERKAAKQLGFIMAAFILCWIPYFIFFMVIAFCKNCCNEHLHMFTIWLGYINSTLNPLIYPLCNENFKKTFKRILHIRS
Sequence of 5-hydroxytryptamine receptor 5A (P47898 whole entry): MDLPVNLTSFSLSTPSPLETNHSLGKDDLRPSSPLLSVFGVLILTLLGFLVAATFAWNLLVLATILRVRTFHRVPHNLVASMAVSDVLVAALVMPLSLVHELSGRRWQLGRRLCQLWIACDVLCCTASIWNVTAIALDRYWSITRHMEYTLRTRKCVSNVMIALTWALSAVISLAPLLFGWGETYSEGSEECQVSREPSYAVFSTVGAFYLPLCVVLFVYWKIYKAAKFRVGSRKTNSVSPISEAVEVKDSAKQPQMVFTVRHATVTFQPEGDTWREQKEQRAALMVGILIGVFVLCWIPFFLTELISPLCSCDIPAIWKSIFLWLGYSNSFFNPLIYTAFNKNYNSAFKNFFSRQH
Sequence of Alpha-2B adrenergic receptor (Homo sapiens) (P18089 whole entry): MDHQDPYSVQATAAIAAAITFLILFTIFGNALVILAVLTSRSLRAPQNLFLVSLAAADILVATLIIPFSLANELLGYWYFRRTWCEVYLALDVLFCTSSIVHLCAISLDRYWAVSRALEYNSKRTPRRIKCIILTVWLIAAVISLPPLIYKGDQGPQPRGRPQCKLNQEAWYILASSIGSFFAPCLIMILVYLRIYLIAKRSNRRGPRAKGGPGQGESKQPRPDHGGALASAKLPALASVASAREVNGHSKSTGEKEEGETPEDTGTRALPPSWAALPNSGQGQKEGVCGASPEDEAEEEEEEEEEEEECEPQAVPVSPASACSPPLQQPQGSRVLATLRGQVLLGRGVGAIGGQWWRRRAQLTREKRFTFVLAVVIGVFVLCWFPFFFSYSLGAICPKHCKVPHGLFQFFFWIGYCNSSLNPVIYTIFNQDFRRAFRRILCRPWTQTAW
Sequence of Alpha-2B adrenergic receptor (P18089 whole entry): as above
Sequence of Alpha-1D adrenergic receptor (Homo sapiens) (P25100 whole entry): as the sequence (P25100 whole entry) above
Sequence of Alpha-2C adrenergic receptor (P18825 whole entry): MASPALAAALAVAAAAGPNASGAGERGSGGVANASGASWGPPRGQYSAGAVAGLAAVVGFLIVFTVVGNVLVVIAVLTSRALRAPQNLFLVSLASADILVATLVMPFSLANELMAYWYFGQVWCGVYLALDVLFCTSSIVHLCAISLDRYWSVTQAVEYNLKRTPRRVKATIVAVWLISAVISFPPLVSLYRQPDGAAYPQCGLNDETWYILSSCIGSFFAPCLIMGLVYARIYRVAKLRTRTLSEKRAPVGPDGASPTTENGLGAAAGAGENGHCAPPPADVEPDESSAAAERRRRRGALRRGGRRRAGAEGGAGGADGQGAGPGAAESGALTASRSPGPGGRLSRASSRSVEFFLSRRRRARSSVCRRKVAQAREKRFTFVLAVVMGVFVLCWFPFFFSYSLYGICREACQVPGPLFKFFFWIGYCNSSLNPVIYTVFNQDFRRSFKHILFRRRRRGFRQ
Sequence of Alpha-2C adrenergic receptor (Homo sapiens) (P18825 whole entry): as above

For `OC1(c2ccc(Cl)c(C(F)(F)F)c2)CCN(CCCN(c2ccc(F)cc2)c2ccc(F)cc2)CC1`, the inhibition (Histamine H1 receptor [1]) was 88.5% and the Ki (Histamine H1 receptor [2]; read-out: Ki) was 814 nM.
In the case of `COc1ccc(N(CCCCN2CCC(O)(c3ccc(Cl)c(C(F)(F)F)c3)CC2)c2ccc(OC)cc2)cc1`, the Activity (Mus musculus [3]) is reported as “Non-Toxic”, the Activity (Mus musculus [4]) is reported as “Non-Toxic” and the Activity (Mus musculus [5]) is reported as “Non-Toxic”. For the same compound, the Activity (Mus musculus [6]) was “Non-Toxic”, the Activity (Mus musculus [7]) was “Non-Toxic” and the Activity (Mus musculus [8]) was “Non-Toxic”. For the same compound, the Activity (Mus musculus [9]) was “Non-Toxic”, the Activity (Mus musculus [10]) was “Non-Toxic” and the Ki ([11]; read-out: Ki) was 4970 nM. For the same compound, the Tmax [12] was 6 h, the Activity (Mus musculus [13]) was “Non-Toxic” and the Activity (Mus musculus [14]) was “Non-Toxic”. For the same compound, the Activity (Mus musculus [15]) was “Non-Toxic”, the Activity (Mus musculus [16]) was “Non-Toxic” and the Drug uptake [17] was “Active”. The Activity (Mus musculus [18]) was “Non-Toxic”, the Activity (Mus musculus [19]) was “Non-Toxic” and the Activity (Mus musculus [20]) was “Non-Toxic”. The Activity (Mus musculus [21]) was “Non-Toxic”, the Drug uptake [22] was “Active” and the inhibition (Histamine H1 receptor [1]) was 71.9%. For the same compound, the Ki (Histamine H1 receptor [2]; read-out: Ki) was 7030 nM, the Activity (Mus musculus [23]) was “Non-Toxic” and the Activity (Mus musculus [24]) was “Non-Toxic”.
In the case of `OC1(c2ccc(Cl)c(C(F)(F)F)c2)CCN(CCCC=C(c2ccc(F)cc2)c2ccc(F)cc2)CC1`, the inhibition (Histamine H1 receptor [1]) is reported as 64.6% and the Ki (Histamine H1 receptor [2]; read-out: Ki) is reported as 718 nM.
`OC1(c2ccc(Cl)c(C(F)(F)F)c2)CCN(CCCCCc2ccc(F)cc2)CC1` showed an inhibition (Histamine H1 receptor [1]) of 69.2% and a Ki (Histamine H1 receptor [2]; read-out: Ki) of 718 nM.
With `OC1(c2ccc(Cl)c(C(F)(F)F)c2)CCN(CCCC(c2ccc(F)cc2)c2ccc(F)cc2)CC1` [PENFLURIDOL] the inhibition [25] was 100%, the inhibition [26] was 94% and the inhibition [27] was 95.6%. It also gave a Ki [28] of 401 nM, a Ki [29] of 445 nM and a Ki [30] of 515 nM. The Drug uptake [22] was “Active”, the inhibition [31] was 95.7% and the inhibition (Histamine H1 receptor [1]) was 84%. The Ki [32] was 602 nM.
For `OC1(c2ccc(Cl)c(C(F)(F)F)c2)CCN(CCCCN(c2ccc(F)cc2)c2ccc(F)cc2)CC1`, the Ki ([11]; read-out: Ki) was 4150 nM and the Ki (Histamine H1 receptor [2]) was “Not Active”.
For `OC1(c2ccc(Cl)c(C(F)(F)F)c2)CCN(CCCC(c2ccccc2)c2ccccc2)CC1`, the Ki ([11]; cho) was “Not Active”.
With `OC1(c2ccc(Cl)c(C(F)(F)F)c2)CCN(CCCCC(c2ccc(F)cc2)c2ccc(F)cc2)CC1` the Activity (Mus musculus [3]) was “Non-Toxic”, the Activity (Mus musculus [4]) was “Non-Toxic” and the Activity (Mus musculus [5]) was “Non-Toxic”. The Activity (Mus musculus [6]) was “Non-Toxic”, the Activity (Mus musculus [7]) was “Non-Toxic” and the Activity (Mus musculus [8]) was “Non-Toxic”. The Activity (Mus musculus [9]) was “Non-Toxic”, the Activity (Mus musculus [10]) was “Non-Toxic” and the Ki ([11]; read-out: Ki) was 894 nM. The Activity (Mus musculus [13]) was “Non-Toxic”, the Activity (Mus musculus [14]) was “Non-Toxic” and the Activity (Mus musculus [15]) was “Non-Toxic”. For the same compound, the Activity (Mus musculus [16]) was “Non-Toxic”, the Drug uptake [17] was “Active” and the Activity (Mus musculus [18]) was “Non-Toxic”. The Activity (Mus musculus [19]) was “Non-Toxic”, the Activity (Mus musculus [20]) was “Non-Toxic” and the Activity (Mus musculus [21]) was “Non-Toxic”. For the same compound, the Drug uptake [22] was “Active”, the Activity (Mus musculus [23]) was “Non-Toxic” and the Activity (Mus musculus [24]) was “Non-Toxic”.
